{
  "source": "ChEMBL document CHEMBL1146062",
  "about": "“Synthesis of 3-benzyl-2-substituted quinoxalines as novel monoamine oxidase A inhibitors” (Bioorg Med Chem Lett, 2006)",
  "key": {"[1]": {"target": "T1, Amine oxidase [flavin-containing] B (Rattus norvegicus, UniProt P19643)", "T1 sequence (P19643 whole entry)": "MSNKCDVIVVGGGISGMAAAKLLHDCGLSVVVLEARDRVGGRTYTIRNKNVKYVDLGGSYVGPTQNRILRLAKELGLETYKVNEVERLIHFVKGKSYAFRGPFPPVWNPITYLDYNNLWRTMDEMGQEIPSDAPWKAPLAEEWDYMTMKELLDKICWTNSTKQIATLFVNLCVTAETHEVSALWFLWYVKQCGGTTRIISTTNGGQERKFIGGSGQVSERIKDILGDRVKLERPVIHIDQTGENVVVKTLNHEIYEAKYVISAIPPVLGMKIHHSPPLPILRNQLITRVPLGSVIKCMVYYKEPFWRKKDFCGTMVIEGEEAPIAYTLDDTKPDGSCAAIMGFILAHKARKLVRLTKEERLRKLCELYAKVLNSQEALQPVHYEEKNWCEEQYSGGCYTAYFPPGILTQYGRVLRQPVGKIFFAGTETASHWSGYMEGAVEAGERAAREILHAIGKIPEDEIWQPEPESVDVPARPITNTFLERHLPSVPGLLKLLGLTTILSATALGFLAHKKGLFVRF", "assay": "Inhibition of rat liver mitochondria MAOB"}, "[2]": {"target": "T2, Amine oxidase [flavin-containing] A (Rattus norvegicus, UniProt P21396)", "T2 sequence (P21396 whole entry)": "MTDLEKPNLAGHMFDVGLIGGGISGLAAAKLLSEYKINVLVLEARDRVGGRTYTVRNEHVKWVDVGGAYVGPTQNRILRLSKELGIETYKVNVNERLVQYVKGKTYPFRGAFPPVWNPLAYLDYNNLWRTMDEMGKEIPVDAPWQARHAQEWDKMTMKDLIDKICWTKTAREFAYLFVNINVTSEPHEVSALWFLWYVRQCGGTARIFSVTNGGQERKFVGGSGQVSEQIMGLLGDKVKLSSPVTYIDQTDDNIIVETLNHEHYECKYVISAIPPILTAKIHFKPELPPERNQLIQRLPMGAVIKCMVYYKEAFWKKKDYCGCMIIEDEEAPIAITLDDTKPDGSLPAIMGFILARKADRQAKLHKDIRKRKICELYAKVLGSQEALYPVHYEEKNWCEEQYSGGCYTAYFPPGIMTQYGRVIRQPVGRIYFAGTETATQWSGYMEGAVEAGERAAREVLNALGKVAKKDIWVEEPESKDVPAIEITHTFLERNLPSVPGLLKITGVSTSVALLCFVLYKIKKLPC", "assay": "Inhibition of rat liver mitochondria MAOA at 100 uM", "in_short": "(§1)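 MAO-A activity was measured in rat liver mitochondria with serotonin (5HT) as substrate. Test compounds were used at a final concentration of 1 × 10^-4 M, and inhibition was determined.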"}, "[3]": {"target": "T2, Amine oxidase [flavin-containing] A", "assay": "Inhibition of rat liver mitochondria MAOA", "in_short": "as §1"}, "Mus musculus [4]": {"tested_on": "Mus musculus", "assay": "Toxicity in mouse upto 250 mg/kg, po", "type": "organism-based", "set-up": "dose 250 mg/kg, route oral", "details": "in vivo", "in_short": "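Acute oral toxicity was assessed in male mice. Tolerability and mortality were recorded at doses up to […].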"}, "Mus musculus [5]": {"tested_on": "Mus musculus", "assay": "Toxicity in mouse upto 125 mg/kg administered by parenteral route", "type": "organism-based", "set-up": "dose 125 mg/kg", "details": "in vivo"}},
  "data": [
    {"compound": "Clc1cc2nc(Cc3ccccc3)c(NCCN3CCOCC3)nc2cc1Cl", "values": [
      {"measurement": "IC50", "setting": "[1]", "value": 960, "unit": "µM"},
      {"measurement": "inhibition at 100 µM", "setting": "[2]", "value": 40, "unit": "%"},
      {"measurement": "IC50", "setting": "[3]", "value": 0.073, "unit": "µM"},
      {"measurement": "Activity", "setting": "Mus musculus [4]", "value": "Non-toxic"},
      {"measurement": "Activity", "setting": "Mus musculus [5]", "value": "Non-toxic"}
    ]},
    {"compound": "OCCNc1nc2ccccc2nc1Cc1ccccc1", "values": [
      {"measurement": "IC50", "setting": "[1]", "value": 86, "unit": "µM"},
      {"measurement": "inhibition at 100 µM", "setting": "[2]", "value": 46, "unit": "%"},
      {"measurement": "IC50", "setting": "[3]", "value": 0.0037, "unit": "µM"},
      {"measurement": "Activity", "setting": "Mus musculus [4]", "value": "Non-toxic"},
      {"measurement": "Activity", "setting": "Mus musculus [5]", "value": "Non-toxic"}
    ]},
    {"compound": "CNCCNc1nc2ccccc2nc1Cc1ccccc1", "values": [
      {"measurement": "IC50", "setting": "[1]", "value": 790, "unit": "µM"},
      {"measurement": "inhibition at 100 µM", "setting": "[2]", "value": 40.9, "unit": "%"},
      {"measurement": "IC50", "setting": "[3]", "value": 0.092, "unit": "µM"},
      {"measurement": "Activity", "setting": "Mus musculus [4]", "value": "Non-toxic"},
      {"measurement": "Activity", "setting": "Mus musculus [5]", "value": "Non-toxic"}
    ]},
    {"compound": "c1ccc(Cc2nc3ccccc3nc2NCCN2CCOCC2)cc1", "values": [
      {"measurement": "IC50", "setting": "[1]", "value": 840, "unit": "µM"},
      {"measurement": "inhibition at 100 µM", "setting": "[2]", "value": 46.1, "unit": "%"},
      {"measurement": "IC50", "setting": "[3]", "value": 0.0013, "unit": "µM"},
      {"measurement": "Activity", "setting": "Mus musculus [4]", "value": "Non-toxic"},
      {"measurement": "Activity", "setting": "Mus musculus [5]", "value": "Non-toxic"}
    ]},
    {"compound": "Clc1ccc(Cc2nc3ccccc3nc2NCCN2CCOCC2)cc1", "values": [
      {"measurement": "IC50", "setting": "[1]", "value": 360, "unit": "µM"},
      {"measurement": "inhibition at 100 µM", "setting": "[2]", "value": 50.5, "unit": "%"},
      {"measurement": "IC50", "setting": "[3]", "value": 0.0017, "unit": "µM"},
      {"measurement": "Activity", "setting": "Mus musculus [4]", "value": "Non-toxic"},
      {"measurement": "Activity", "setting": "Mus musculus [5]", "value": "Non-toxic"}
    ]},
    {"compound": "NNc1nc2ccccc2nc1Cc1ccccc1", "values": [
      {"measurement": "IC50", "setting": "[1]", "value": 840, "unit": "µM"},
      {"measurement": "inhibition at 100 µM", "setting": "[2]", "value": 54.1, "unit": "%"},
      {"measurement": "IC50", "setting": "[3]", "value": 0.0088, "unit": "µM"},
      {"measurement": "Activity", "setting": "Mus musculus [4]", "value": "Non-toxic"},
      {"measurement": "Activity", "setting": "Mus musculus [5]", "value": "Non-toxic"}
    ]},
    {"compound": "NNc1nc2ccccc2nc1Cc1ccc(Cl)cc1", "values": [
      {"measurement": "IC50", "setting": "[1]", "value": 570, "unit": "µM"},
      {"measurement": "inhibition at 100 µM", "setting": "[2]", "value": 49.5, "unit": "%"},
      {"measurement": "IC50", "setting": "[3]", "value": 0.0021, "unit": "µM"},
      {"measurement": "Activity", "setting": "Mus musculus [4]", "value": "Non-toxic"},
      {"measurement": "Activity", "setting": "Mus musculus [5]", "value": "Non-toxic"}
    ]},
    {"compound": "NNc1nc2cc(Cl)c(Cl)cc2nc1Cc1ccccc1", "values": [
      {"measurement": "IC50", "setting": "[1]", "value": 74, "unit": "µM"},
      {"measurement": "inhibition at 100 µM", "setting": "[2]", "value": 42, "unit": "%"},
      {"measurement": "IC50", "setting": "[3]", "value": 0.0076, "unit": "µM"},
      {"measurement": "Activity", "setting": "Mus musculus [4]", "value": "Non-toxic"},
      {"measurement": "Activity", "setting": "Mus musculus [5]", "value": "Non-toxic"}
    ]}
  ]
}
